Experimental data published in ChEMBL document CHEMBL1153848, “Design and synthesis of azolopyrimidoquinolines, pyrimidoquinazolines as anti-oxidant, anti-inflammatory and analgesic activities” (2009).
The source made the active and inactive calls.

Legend:
[1] = Antioxidant activity in Sprague-Dawley rat erythrocytes assessed as peroxyl radical-induced hemolysis after 1 hr; type: functional, Erythrocyte
[2] = Antioxidant activity assessed as ABTS radical scavenging activity at 2 mM; type: functional
Summary of the method: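 ABTS radical scavenging, read as the fall in colour absorbance after MeOH/phosphate buffer (1:1) is added. % inhibition = (A_control − A_test)/A_control × 100. The negative control uses MeOH/phosphate buffer (1:1) in place of compound, the blank omits ABTS, and ascorbic acid is the positive control.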

[3] = test system: Brain; experiment: Antioxidant activity in Sprague-Dawley rat brain assessed as inhibition of lipid peroxidation; type: functional, tissue-based
[4] = test system: Kidney; experiment: Antioxidant activity in Sprague-Dawley rat kidney assessed as inhibition of lipid peroxidation; type: functional, tissue-based
[5] = test system: Mus musculus; experiment: Peripheral analgesic activity in Swiss albino mouse assessed as protection against acetic acid-induced writhing response at 20 mg/kg, po administered 30 mins before acetic acid challenge measured after 1 hr relative to control; type: functional
[6] = test system: Mus musculus; experiment: Central analgesic activity in Swiss albino mouse assessed as thermal stimuli reaction time at 20 mg/kg, po after 30 mins by hot plate method; type: functional
Summary of the method: (§1)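 Swiss mice of both sexes (25–30 g), six per group, on a hot plate held at 53 ± 0.5 °C. Latency was timed to hind-paw licking or jumping, with a 60 s cut-off. It was measured before dosing, then at 15, 30, 60 and 90 min after an oral aqueous suspension at 20 mg/kg. Controls were untreated; oral diclofenac sodium 20 mg/kg was the reference.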

[7] = test system: Rattus norvegicus; experiment: Antiinflammatory activity in Sprague-Dawley rat assessed as protection against carrageenan-induced hind paw edema at 20 mg/kg, po administered 1 hr before carrageenan challenge measured after 3 hrs; type: functional
Summary of the method: (§2)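 Adult female albino rats (150–180 g), fasted 18 h, six per group. Aqueous suspension in distilled water given orally at 20 mg/kg 1 h before subplantar injection of 0.1 mL 1% w/v carrageenan into the left hind paw. Vehicle controls got 0.5 mL water; diclofenac sodium 20 mg/kg po was the reference. Paw volume was measured by mercury plethysmometer before injection and hourly for 4 h. Inhibition = (Ec−Et)/Ec, with edema = (Vt−V0)/V0.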

[8] = test system: Rattus norvegicus; experiment: Antiinflammatory activity in Sprague-Dawley rat assessed as protection against carrageenan-induced hind paw edema at 20 mg/kg, po administered 1 hr before carrageenan challenge measured after 2 hrs; type: functional; summary of the method: as §2
[9] = test system: Rattus norvegicus; experiment: Antiinflammatory activity in Sprague-Dawley rat assessed as protection against carrageenan-induced hind paw edema at 20 mg/kg, po administered 1 hr before carrageenan challenge measured after 1 hr; type: functional; summary of the method: as §2
[10] = test system: Mus musculus; experiment: Peripheral analgesic activity in Swiss albino mouse assessed as protection against acetic acid-induced writhing response at 20 mg/kg, po administered 30 mins before acetic acid challenge measured after 30 mins relative to control; type: functional
[11] = test system: Mus musculus; experiment: Peripheral analgesic activity in Swiss albino mouse assessed as protection against acetic acid-induced writhing response at 20 mg/kg, po administered 30 mins before acetic acid challenge measured after 2 hrs relative to control; type: functional
[12] = test system: Mus musculus; experiment: Central analgesic activity in Swiss albino mouse assessed as thermal stimuli reaction time at 20 mg/kg, po after 60 mins by hot plate method; type: functional; summary of the method: as §1
[13] = test system: Mus musculus; experiment: Peripheral analgesic activity in Swiss albino mouse assessed as protection against acetic acid-induced writhing response at 20 mg/kg, po administered 30 mins before acetic acid challenge measured after 3 hrs relative to control; type: functional
[14] = test system: Mus musculus; experiment: Central analgesic activity in Swiss albino mouse assessed as thermal stimuli reaction time at 20 mg/kg, po after 90 mins by hot plate method; type: functional; summary of the method: as §1

SMILES	Activity [1] [%]	inhibition [2] [%]	Activity [3]	Activity [4]	Activity [5] [%]	Activity [6] [min]	Activity [7] [%]	Activity [8] [%]	Activity [9] [%]	Activity [10] [%]	Activity [11] [%]	Activity [12] [min]	Activity [13] [%]	Activity [14] [min]
Nc1ccc(/C=C2/CCCc3c2nc2nc4s/c(=C\c5cccs5)c(=O)n4c(=O)c2c3-c2ccc(N)cc2)cc1	6.36	25.9	Active	Active										
O=c1[nH]c(=S)[nH]c2c1C(c1ccc(Cl)cc1)C1=C(N2)/C(=C/c2ccc(Cl)cc2)CCC1 (stereo not drawn)	12.72	59.3	Active	Active	69	9.42	40.2	62	56.3	60.4	74.3	10.41	47.3	11.67
O=c1c2c(-c3ccc(Cl)cc3)c3c(nc2nc2sc4c(n12)ONC4c1ccccc1)/C(=C\c1ccc(Cl)cc1)CCC3 (stereo not drawn)	9.39	33.3	Active	Active	53	7.08	34.8	57.1	49.6	46.7	59.3	9.52	36.5	12.68
CC(=O)CSc1nc2nc3c(c(-c4ccc(Cl)cc4)c2c(=O)[nH]1)CCC/C3=C/c1ccc(Cl)cc1	8.33	35.2	Active	Active										
CSc1nc2nc3c(c(-c4ccc(Cl)cc4)c2c(=O)[nH]1)CCC/C3=C/c1ccc(Cl)cc1	4.24	33.3	Active	Active	52	8.42	32.4	56.2	50.1	50.4	55.5	10.41	37.6	10.67
CCSc1nc2nc3c(c(-c4ccc(Cl)cc4)c2c(=O)n1CC)CCC/C3=C/c1ccc(Cl)cc1	30.75	35.2	Active	Active										
CCSc1nc2nc3c(c(-c4ccc(Cl)cc4)c2c(=O)n1C)CCC/C3=C/c1ccc(Cl)cc1	5.3	31.5	Active	Active										
O=C([O-])Cc1ccccc1Nc1c(Cl)cccc1Cl.[Na+] [DICLOFENAC SODIUM]					55.2	10	42	60.3	52.4	46	62	11.4	39	13.2
O=C(CSc1nc2nc3c(c(-c4ccc(Cl)cc4)c2c(=O)[nH]1)CCC/C3=C/c1ccc(Cl)cc1)c1ccccc1	6.51	33.3	Active	Active										
CC(=O)c1sc2nc3nc4c(c(-c5ccc(Cl)cc5)c3c(=O)n2c1C)CCC/C4=C/c1ccc(Cl)cc1	6.06	40.7	Active	Active	49	7.54	39.2	44.2	46.7	43.5	53.1	8.61	38.4	12
CN(C)c1ccc(/C=c2\sc3nc4nc5c(c(-c6ccc(Cl)cc6)c4c(=O)n3c2=O)CCC/C5=C/c2ccc(Cl)cc2)cc1	7.27	37	Active	Active										
NNc1nc2nc3c(c(-c4ccc(Cl)cc4)c2c(=O)[nH]1)CCC/C3=C/c1ccc(Cl)cc1			Active	Active										
COc1ccc(NC2NC(SC)=Nc3nc4c(c(-c5ccc(Cl)cc5)c32)CCC/C4=C/c2ccc(Cl)cc2)cc1 (stereo not drawn)			Active	Active	52	8.62	25.3	42.3	39.8	41.5	49.3	9.06	37.3	9.22
CCSc1nc2nc3c(c(-c4ccc(Cl)cc4)c2c(=O)[nH]1)CCC/C3=C/c1ccc(Cl)cc1	5.6	37	Active	Active										
O=c1[nH]c(=S)[nH]c2nc3c(c(-c4ccc(Cl)cc4)c12)CCC/C3=C\c1ccc(Cl)cc1	8.33	44.4	Active	Active										
Nc1ccc(/C=C2/CCCc3c2nc2nc4sc5c(n4c(=O)c2c3-c2ccc(Cl)cc2)ONC5c2cccs2)cc1 (stereo not drawn)	4.64	29.6	Active	Active										
CSC1=Nc2nc3c(c(-c4ccc(Cl)cc4)c2C(N2CCNCC2)N1)CCC/C3=C/c1ccc(Cl)cc1 (stereo not drawn)			Active	Active	50	7.93	42	52	43.1	49.5	49.4	10.15	30.5	11.5
C/C(=N/O)c1sc2nc3nc4c(c(-c5ccc(Cl)cc5)c3c(=O)n2c1C)CCC/C4=C/c1ccc(Cl)cc1	7.22	48.1	Active	Active										
CSC1=Nc2nc3c(c(-c4ccc(Cl)cc4)c2C(N2CCOCC2)N1)CCC/C3=C/c1ccc(Cl)cc1 (stereo not drawn)			Active	Active	47	8.65	37.3	47.1	39.2	45.2	45.2	10.98	27.8	11.12
COc1ccc(/C=c2\sc3nc4nc5c(c(-c6ccc(Cl)cc6)c4c(=O)n3c2=O)CCC/C5=C/c2ccc(Cl)cc2)cc1	4.54	33.3	Active	Active										
CC(=O)C(Sc1nc2nc3c(c(-c4ccc(Cl)cc4)c2c(=O)[nH]1)CCC/C3=C/c1ccc(Cl)cc1)C(C)=O	7.87	42.6	Active	Active	54	8.68	38.6	48.6	46.3	46	56.6	9.8	37.3	10.4
CSc1nc2nc3c(c(-c4ccc(Cl)cc4)c2c(=O)n1C)CCC/C3=C/c1ccc(Cl)cc1	4.09	31.5	Active	Active										
COc1ccc(C2NOc3c2sc2nc4nc5c(c(-c6ccc(Cl)cc6)c4c(=O)n32)CCC/C5=C/c2ccc(Cl)cc2)cc1 (stereo not drawn)	7.27	24.1	Active	Active										
COc1ccc(/C=C2\CCCC3=C2Nc2[nH]c(=S)[nH]c(=O)c2C3c2ccc(OC)cc2)cc1 (stereo not drawn)	8.18	66.7	Active	Active	74	9.84	46.5	62.4	59.5	69	75.4	11.62	58.2	11.88
COc1ccc(/C=C/C(=O)c2sc3nc4nc5c(c(-c6ccc(Cl)cc6)c4c(=O)n3c2C)CCC/C5=C/c2ccc(Cl)cc2)cc1	5.9	22.2	Active	Active										
